Screen size: about 190,000 compounds; about 1,800 (0.95%) were called active. This is one part of a sample in which actives are shown more often than they occur. Values without a mark were called inactive.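 The calls were made as follows: active = activation above the screen-wide mean of compound activation plus 3 SD (cut at about 130% in these data); inactive = the rest.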
Test: IL-6 driven STAT3 reporter potentiators, primary screen, U3A cells, luciferase, luminescence, MLSCN library (AID 871);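 also: 0% = background luminescence of wells with medium and substrate only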
Details: IL-6 STAT3-luciferase reporter, at 5.6 µM, stronger effect = higher value, 100% = signal with IL-6 EC80 alone
Outline: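 Material: human STAT1-deficient U3A cells with stable STAT3-luciferase reporter / Probe or stimulus: IL-6 stimulus at 33 ng/mL final / Schedule: 1 h compound pre-exposure, 6 h IL-6 stimulation, 37 °C / Technique: luminescence / Read-out basis: percent of IL-6-only median luminescence / Control set: IL-6-only high control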

SMILES	activation (% of control)
COc1cccc(NC(=O)C(Sc2nnnn2C)c2ccccc2)c1 (configuration not stated)	88.9%
CCS(=O)(=O)N1CCC(C(=O)N2CCN(c3ccccc3)CC2)CC1	103%
Nc1ccc(S(=O)(=O)Nc2nccc(/C=C/c3ccc(Br)s3)n2)cc1	92.4%
C=Cn1c(C(=O)O)ccc1-c1ccc(OC)cc1	103%
S=C(NCCc1ccccc1)N1CCn2cccc2C1c1ccncc1 (configuration not stated)	103%
Cc1ccc(C2C(C#N)C(C#N)N3CCCN23)cc1 (configuration not stated)	141% (active)
CCOc1ccc(NC(=S)N2CCC(N(C)CC3CCCO3)CC2)cc1 (configuration not stated)	102%
COC(=O)c1ccc(NC(=S)NN2CCOCC2)cc1	109%
Cc1ccc(OCc2n[nH]c(=S)n2-c2ccccc2)cc1	105%
CN(C)c1ccc(C=C2C(=O)OC3(CCCC3)OC2=O)cc1	103%
COC(=O)c1[nH]c2ccccc2c1NC(=O)CN1CCCc2ccccc21	154% (active)
O=C(COc1ccccc1Cl)Nc1ccc(C(=O)c2ccc(C(=O)O)cc2)cc1	85.3%
COc1ccc(COC(=O)N/N=C(\C)CC(=O)Nc2ccc(Cl)cc2)cc1	101%
Cc1cc(/C=N/NC(=O)c2cccnc2)c(C)n1CC(C)C	118%
O=C(c1ccccc1)N1CCN(c2ccc([N+](=O)[O-])c(NCc3ccco3)c2)CC1	107%
CCCC(C)C(=O)OCC(=O)Nc1c(Br)cc(C)cc1Br (configuration not stated)	102%
Cc1nc(N=C(N)N)nc2c(C)cccc12	168% (active)
Fc1cc(F)c2nc(Nc3nc4c(F)cccc4s3)sc2c1	129%
CCOC(=O)c1c(/N=C/c2cc(C)ccc2O)sc2c1CCC2	99.7%
O=C(CCc1ccc(S(=O)(=O)N2CCOCC2)cc1)Nc1ccc2ccccc2c1	104%
O=C(N/N=C/c1ccccn1)c1ccc(S(=O)(=O)N2CCCCCC2)cc1	104%

SMILES	activation (% of control)
CN(C)/C(=N\OC(=O)c1ccccc1)c1nonc1N	97.7%
COc1ccc(OC(C)C(=O)NCCc2nc3ccccc3[nH]2)cc1 (configuration not stated)	98.1%
COc1ccc(NC(=O)ON=C2c3ccccc3-c3ccccc32)cc1	152% (active)
N#Cc1c(C(F)(F)F)cc(-c2ccccc2)nc1SCC(=O)N1CCOCC1	107%
CN(C)S(=O)(=O)c1cccc(NC(=S)NCc2ccc3c(c2)OCO3)c1	95.2%
Cc1ccc(-c2csc(NNC(=O)c3ccccc3)n2)cc1	101%
CSc1ncnc2sc(C)c(C)c12	91.1%
Cc1ccccc1NC(=O)CNc1ccccc1N1CCCCC1	101%
COc1cc(OC)cc(C(=O)N[C@H](C(=O)OCC(=O)NC(C)c2ccccc2)C(C)C)c1 (some centres not stated)	102%
O=C(C1CCN(S(=O)(=O)Cc2ccccc2)CC1)N1CCCc2ccccc21	136% (active)
COc1nc(N=C(N)N)nc2c(C)cccc12	172% (active)
CC(=O)NCCC(=O)Nc1cc(S(=O)(=O)N2CCOCC2)ccc1N1CCOCC1	105%
Cc1ccc2cc(C)c(N3CCC(C)CC3)nc2c1	86.1%
COC(=O)C(C)N=Cc1ccccc1 (configuration not stated)	102%
Cc1cc(=O)n2[nH]c(-c3sccc3-n3c(C)ccc3C)cc2n1	118%
COc1ccc(NC(=O)C(=O)NCC(=O)Nc2cccc(C(F)(F)F)c2)cc1	98.3%
O=c1[nH]c(CSc2ncc(-c3ccc(F)cc3)n2Cc2ccco2)nc2ccccc12	152% (active)
O=Cc1ccc(OCc2cn3ccccc3n2)cc1	101%
Cc1cc(C)c(C#N)c(SCC(=O)Nc2ccccc2)n1	85.2%
Cc1nn(Cc2ccc(Cl)c(Cl)c2)c(C)c1NC(=O)c1cc(C2CC2)on1	92.8%
COc1ccc(C(=O)ON=C2c3ccccc3-c3ccccc32)cc1OC	107%

SMILES	activation (% of control)
COc1ccc(-c2csc(NC(=O)COC(=O)Cc3ccc(Cl)cc3Cl)n2)cc1	100%
COc1ccc(Cc2nnc(NC(=O)c3cc(OC)c(OC)c(OC)c3)s2)cc1OC	91.5%
Cc1c(Cl)cnc(NC(=O)COC(=O)c2ccc(S(=O)(=O)NCc3ccco3)cc2)c1Cl	103%
COc1cccc2sc(Nc3nc(C)c(C(C)=O)s3)nc12	108%
c1ccc(-c2cn3c(n2)CCc2ccc4cccnc4c2-3)cc1	157% (active)
CC(C)CNC(=O)/C=C/C(=O)O	103%
O=C(Cc1c[nH]c2ccccc12)OCCOC(=O)Cc1c[nH]c2ccccc12	136% (active)
O=C(CN1CCc2ccccc21)NC(c1ccccc1)c1ccccc1	103%
CC(C)(C)N(Cc1ccccc1)C(=O)COC(=O)CCc1c[nH]c2ccccc12	87.1%
Cc1c(C(=O)Nc2cccc(Cl)c2)cn2c(nc3ccccc32)c1C#N	94.7%
CC1(C)C=C2[C@H]3CC[C@@H]4[C@@]5(C)CCC(=O)C(C)(C)[C@@H]5CC[C@@]4(C)[C@]3(C)CC[C@@]2(C(=O)O)CC1	99.9%
COc1ccccc1N1CCN(C(=O)c2cc(-c3ccc(Cl)c(Cl)c3)on2)CC1	91.7%
CC1CCc2sc(C(=O)N/N=C/C3CCCCC3)cc2C1 (configuration not stated)	103%
Cc1ccc(/C=N/NC(=O)COc2ccccc2-c2ccccc2)cc1	148% (active)
COCC(=O)Nc1cc(C(=O)OC)cc(C(=O)OC)c1	97.7%
CC(=O)Nc1cccc(NC(=O)c2c(-c3ccccc3)noc2C)c1	88.8%
CCOc1cc(C(=O)N2CCc3cc(OC)c(OC)cc3C2)ccc1OC(F)F	133% (active)
Cc1cccc(CSc2nc3c(c(=O)n2C)SCC3)c1	78.4%
Cc1c(CCO)c(=O)[nH]n1C(=O)c1c(F)cccc1F	134% (active)
CCOP(=O)(OCC)C(Nc1ccc([N+](=O)[O-])cc1)c1ccc(Cl)cc1 (configuration not stated)	109%
